According to article PMC6843717 (ACS Omega, 2019):
Several values for one entry are separate records, joined by “and”; a condition that tells them apart may be missing. Equal entries are not always repeated. Marks after values point to notes of the source that are not given here. Blank lines part the entries; values can stand above or below the molecule they belong to.

Experiments:
[1] = Plasma pharmacokinetics after single IP or PO dose; type: in vivo, Balb/c mice
In short: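 Female BALB/c mice, 4–5 weeks old, acclimated 1 week. Single 10 mg/kg dose (0.1 mL in 12.5% ethanol/12.5% cremophor/75% PBS, pH 7.4), IP or oral gavage. Five mice per time point (0.08–12 h) bled by cardiac puncture into citrate. Plasma protein-precipitated and analysed by SFC-MS/MS (ESI+, m/z 339.1→179.9). λz by terminal log-linear regression; relative bioavailability PO vs IP.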

[2] = Tissue distribution after single IP or PO dose; type: in vivo, BALB/c mice; settings: for MRT inf / Vd/F / concentration at 30 min / half-life / k el / tissue uptake / Tmax: 10 mg/kg; for Tmax / AUC0–t / Cl/F: mean ± SEM
In short: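 Same single 10 mg/kg IP or PO dosing in female BALB/c mice. Liver, heart, spleen, kidneys and lungs taken at 0.17, 0.5, 1 and 3 h (n = 5), saline-flushed and snap-frozen. Tissue homogenized 1:4 w/v in pH 7.4 saline, liquid–liquid extracted with internal standard, quantified by SFC-MS/MS. Localization index = tissue %ID/g over plasma %ID/mL; mean ± SEM.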

[3] = MBQ-167 distribution in mouse mammary tumors; type: in vivo, SCID mice; settings: 2.5 mg/kg BW 24 h prior to sacrifice, 3-month multiple low-dose regimen
In short: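 Female SCID mice, 4 weeks old, received 2 × 10^6 GFP-tagged MDA-MB-468 cells into the mammary fat pad. After 1 week, vehicle or 2.5 mg/kg ip was given three times weekly for 3 months. Twenty-four hours after the last dose, five mice per arm got 10 mg/kg 30 min before sacrifice. Tumours were saline-flushed, snap-frozen, homogenized, extracted and quantified by SFC-MS/MS (n = 5).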

[4] = Stability of MBQ-167 in mouse plasma; type: physicochemical; settings: for postpreparative stability RE%: 8 h; for short term stability RE%: 4 h at benchtop; for freeze–thaw stability RE% / long term stability RE%: −80 °C; for freeze–thaw stability RE%: 3 cycles 24 h
In short: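 Spiked mouse plasma QCs (calibration 1.5–1000 ng/mL) quantified by SFC-MS/MS after protein precipitation; RE% against nominal. Short-term: 2.5 and 950 ng/mL, 4 h at room temperature. Postpreparative: three QC levels (2.5, 450, 950 ng/mL) held at 4 °C. Long-term: −80 °C for 15 and 134 days. Freeze–thaw: three 24 h cycles at −80 °C.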

[5] = Stability of MBQ-167 in mouse liver; type: physicochemical; settings: for postpreparative stability RE% / short term stability RE% / freeze–thaw stability RE% / long term stability RE%: liver; for postpreparative stability RE%: 8 h; for short term stability RE%: 3 h in an ice bucket; for freeze–thaw stability RE% / long term stability RE%: −80 °C; for freeze–thaw stability RE%: 3 cycles 24 h; for long term stability RE%: 90 days
In short: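 Spiked mouse tissue QCs (calibration 10–1000 ng/mL) quantified by SFC-MS/MS; RE% against nominal. Short-term: 15 and 950 ng/mL, 3 h in an ice bucket. Postpreparative: 15, 450 and 950 ng/mL, 8 h at 4 °C. Long-term: −80 °C for 90 days. Freeze–thaw: three 24 h cycles at −80 °C.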

Cdc42 = settings: read-out: IC50 for Cdc42 activation; cited from earlier work
[6] = tested on: HER2-type mammary fat pad tumor; settings: 10 mg/kg BW; immunocompromised mice; cited from earlier work
[7] = cited from earlier work
[8] = female, BALB/c, mouse, plasma, ip, 10 mg/kg
[9] = female, BALB/c, mouse, plasma, po, 10 mg/kg
[10] = plasma, intraperitoneal 10 mg/kg, mean ± SEM
[11] = female, BALB/c, mouse, heart, ip
[12] = female, BALB/c, mouse, heart, po
[13] = female, BALB/c, mouse, kidneys, ip
[14] = female, BALB/c, mouse, kidneys, po
[15] = female, BALB/c, mouse, liver, ip
[16] = female, BALB/c, mouse, liver, po
[17] = female, BALB/c, mouse, lungs, ip
[18] = female, BALB/c, mouse, lungs, po
[19] = female, BALB/c, mouse, spleen, ip
[20] = female, BALB/c, mouse, spleen, po

detection of MBQ-167 in tumor [3]: not detected
stability in plasma (±15% RSD, RE) ([4]; incubation at ambient temperature for four hours): stable
freeze–thaw stability ([4]; plasma, three freeze–thaw cycles lasting 24 h): stable
stability in tissues ([5]; incubation in an ice bucket for 3 h): stable
freeze–thaw stability ([5]; tissues, three freeze–thaw cycles lasting 24 h): stable
Compound: CCn1c2ccccc2c2cc(-n3nncc3-c3ccccc3)ccc21 [MBQ-167]

Compound: CS(=O)(=O)CCNCc1ccc(-c2ccc3ncnc(Nc4ccc(OCc5cccc(F)c5)c(Cl)c4)c3c2)o1 [lapatinib]
bioavailability (F) ([7]; reported for other anticancer drugs): 43–50%

Compound: CO[C@H]1C[C@@H]2CC[C@@H](C)[C@@](O)(O2)C(=O)C(=O)N2CCCC[C@H]2C(=O)O[C@H]([C@H](C)C[C@@H]2CC[C@@H](OCCO)[C@H](OC)C2)CC(=O)[C@H](C)/C=C(\C)[C@@H](O)[C@@H](OC)C(=O)[C@H](C)C[C@H](C)/C=C/C=C/C=C/1C [everolimus]
bioavailability ([7]; FDA-approved small molecules for advanced breast cancer): ~5%
